# Reference: ChEMBL document CHEMBL1150774, “1-[(Imidazolidin-2-yl)imino]indazole. Highly alpha 2/I1 selective agonist: synthesis, X-ray structure, and biological activity” (J Med Chem, 2008)
# The source made the active and inactive calls. No cut-off for these calls is given here.
# Assays:
# Rattus norvegicus [1] = test: Hypotensive activity in Wistar rat assessed as decrease in mean arterial blood pressure at 0.1 mg/kg, iv after 10 mins; type: functional
# How it was run: (§1)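 Male rats (200-250 g) anaesthetised with thiopental 70 mg/kg ip, then maintained at 30 (µg/kg)/min. Saline-thiopental infusion at 1.2 mL/h; 40 min recovery, then 40 min saline. Compound given as iv bolus at 0.1 mg/kg. MAP and HR recorded directly at 100 Hz. ΔMAP and ΔHR taken relative to time 0; 4-7 experiments; repeated-measures ANOVA.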
# Rattus norvegicus [2] = test: Hypotensive activity in Wistar rat assessed as decrease in mean arterial blood pressure at 0.1 mg/kg, iv after 30 mins; type: functional; how it was run: as §1
# Rattus norvegicus [3] = test: Hypotensive activity in Wistar rat assessed as decrease in mean arterial blood pressure at 0.1 mg/kg, iv after 60 mins; type: functional; how it was run: as §1
# Rattus norvegicus [4] = test: Hypotensive activity in Wistar rat assessed as decrease in heart rate at 0.1 mg/kg, iv after 90 mins; type: functional; how it was run: as §1
# [5] = Displacement of [3H]2BFI from imidazoline 2 receptor in Sprague-Dawley rat brain
# How it was run: (§2)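 Crude P2 membranes from male rat brain (250-280 g), washed and stored at -70 °C. 0.2-0.3 mg protein incubated with 11 concentrations (0.01 nM to 100 µM) plus 1 nM [3H]2BFI (I2) or 1 nM [3H]RX821002 (α2). Nonspecific binding: 10 µM BU224 (I2) or 10 µM rauwolscine (α2). Run in triplicate, 45 min at room temperature. Ki by Cheng-Prusoff, 3-4 experiments.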
# Rattus norvegicus [6] = species on record: Rattus norvegicus; test: Selectivity for Sprague-Dawley rat alpha 2 adrenoceptor over Sprague-Dawley rat imidazoline 1 receptor
# Rattus norvegicus [7] = test: Hypotensive activity in Wistar rat assessed as decrease in mean arterial blood pressure at 0.1 mg/kg, iv after 90 mins; type: functional; how it was run: as §1
# Rattus norvegicus [8] = test: Reversal of hypotensive activity in Wistar rat at 10 mg/kg, iv in presence of RX821002; type: functional, organism-based; design: dose 10 mg/kg
# Rattus norvegicus [9] = test: Hypotensive activity in Wistar rat assessed as decrease in heart rate at 0.1 mg/kg, iv after 60 mins; type: functional; how it was run: as §1
# Rattus norvegicus [10] = species on record: Rattus norvegicus; test: Hypotensive activity in Wistar rat assessed as mean arterial blood pressure; type: functional
# Rattus norvegicus [11] = test: Hypotensive activity in Wistar rat assessed as decrease in heart rate at 0.1 mg/kg, iv after 10 mins; type: functional; how it was run: as §1
# [12] = Displacement of [3H][…] from alpha2 adrenoceptor in Sprague-Dawley rat brain; how it was run: as §2
# Nischarin = Nischarin (Rattus norvegicus, UniProt Q4G017); test: Displacement of [3H]clonidine from imidazoline 1 receptor in Sprague-Dawley rat kidney
# Sequence of Nischarin (Q4G017 whole entry): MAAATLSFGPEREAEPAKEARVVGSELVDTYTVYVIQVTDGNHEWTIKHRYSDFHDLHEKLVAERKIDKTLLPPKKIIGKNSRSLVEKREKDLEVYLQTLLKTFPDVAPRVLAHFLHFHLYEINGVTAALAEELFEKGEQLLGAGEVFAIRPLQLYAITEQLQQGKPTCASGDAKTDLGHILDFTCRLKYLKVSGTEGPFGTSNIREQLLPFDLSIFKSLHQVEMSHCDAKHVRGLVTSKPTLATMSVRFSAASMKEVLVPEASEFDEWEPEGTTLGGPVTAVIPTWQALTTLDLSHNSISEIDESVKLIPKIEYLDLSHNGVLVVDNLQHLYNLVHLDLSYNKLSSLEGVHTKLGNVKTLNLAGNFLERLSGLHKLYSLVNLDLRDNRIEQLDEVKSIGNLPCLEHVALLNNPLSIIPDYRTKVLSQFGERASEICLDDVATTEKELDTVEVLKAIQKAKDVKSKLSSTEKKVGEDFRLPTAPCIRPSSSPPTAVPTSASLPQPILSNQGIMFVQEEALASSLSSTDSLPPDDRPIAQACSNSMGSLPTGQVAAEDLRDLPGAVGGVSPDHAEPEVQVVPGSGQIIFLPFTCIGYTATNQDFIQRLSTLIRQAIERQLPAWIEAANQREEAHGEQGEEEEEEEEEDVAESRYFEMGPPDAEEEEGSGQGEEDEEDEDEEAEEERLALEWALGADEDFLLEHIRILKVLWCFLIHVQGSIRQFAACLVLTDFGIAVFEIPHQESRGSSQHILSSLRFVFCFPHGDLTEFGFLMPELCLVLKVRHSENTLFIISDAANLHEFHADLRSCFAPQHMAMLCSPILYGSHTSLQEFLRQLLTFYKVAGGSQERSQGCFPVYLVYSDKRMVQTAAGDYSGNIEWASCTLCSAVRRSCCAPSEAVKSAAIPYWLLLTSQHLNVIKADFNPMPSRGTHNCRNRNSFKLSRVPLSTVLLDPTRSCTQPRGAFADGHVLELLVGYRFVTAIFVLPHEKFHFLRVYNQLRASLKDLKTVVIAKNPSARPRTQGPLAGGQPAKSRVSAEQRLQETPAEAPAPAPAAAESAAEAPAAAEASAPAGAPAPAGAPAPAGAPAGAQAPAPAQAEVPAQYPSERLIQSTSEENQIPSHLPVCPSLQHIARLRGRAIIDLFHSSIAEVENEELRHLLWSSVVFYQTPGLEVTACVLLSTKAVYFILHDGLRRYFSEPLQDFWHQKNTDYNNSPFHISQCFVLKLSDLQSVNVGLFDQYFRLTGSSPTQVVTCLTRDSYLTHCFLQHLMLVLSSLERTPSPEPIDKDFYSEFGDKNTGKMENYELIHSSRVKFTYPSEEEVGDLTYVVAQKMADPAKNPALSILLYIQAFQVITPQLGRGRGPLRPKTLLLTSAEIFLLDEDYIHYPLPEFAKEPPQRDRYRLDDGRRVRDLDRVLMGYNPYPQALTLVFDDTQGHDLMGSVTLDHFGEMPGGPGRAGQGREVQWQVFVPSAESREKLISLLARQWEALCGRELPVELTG
# How it was run: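 Crude P2 membranes from male rat kidney (250-280 g), 0.2-0.5 mg protein. Labelled with 3 nM [3H]clonidine; 10 µM rauwolscine present to block α2 sites; specific binding defined by 10 µM rilmenidine. 11 test concentrations. 50 mM Tris-HCl pH 7.4, 45 min at room temperature. Filtration, scintillation counting; IC50 is displacement of 50% of specific binding.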
# Rattus norvegicus [13] = test: Hypotensive activity in Wistar rat assessed as decrease in heart rate at 0.1 mg/kg, iv after 30 mins; type: functional; how it was run: as §1
SMILES,Activity (Rattus norvegicus [1]) [mmHg],Activity (Rattus norvegicus [2]) [mmHg],Activity (Rattus norvegicus [3]) [mmHg],Activity (Rattus norvegicus [4]) [bpm],Ki [5] [µM],Selectivity ratio (Rattus norvegicus [6]),Activity (Rattus norvegicus [7]) [mmHg],Activity (Rattus norvegicus [8]),Activity (Rattus norvegicus [9]) [bpm],ED50 (Rattus norvegicus [10]) [µg/kg],Activity (Rattus norvegicus [11]) [bpm],Ki [12] [µM],IC50 (Nischarin) [µM],Activity (Rattus norvegicus [13]) [bpm]
Cc1cccc2cnn(N=C3NCCN3)c12.Cl,-14.8,-40.6,-43.5,-119.9,2.52,7.23,-43.2,Active,-122.9,0.6,-110,0.0535,0.387,-115
Cc1ccc2cnn(N=C3NCCN3)c2c1.Cl,-13.2,-23.4,-20.8,-22.2,19.2,,-11,,-26.4,,-71.8,0.0491,,-43.5
COc1ccc2cnn(N=C3NCCN3)c2c1.Cl,-16.5,-17.1,-11.6,14.3,33.6,,-5.3,,-4.1,,-33,0.0962,,-23.6
Cc1cc2ncn(N=C3NCCN3)c2cc1C,,,,,> 10,,,,,,,10.1,,
Cc1cccc2nn(N=C3NCCN3)cc12,,,,,35.1,,,,,,,11.8,,
c1ccc2nn(N=C3NCCN3)cc2c1,,,,,77.8,,,,,,,78.3,,
Cl.c1ccc2c(c1)cnn2N=C1NCCN1 [MARSANIDINE HYDROCHLORIDE],-6.9,-30.9,-29,-9.7,16.9,3880,-22.1,,-31.4,,-48.5,0.0141,54.5,-49
Cl.Clc1cccc2c1cnn2N=C1NCCN1,-10.9,-14,-12.3,-19,11.1,511,-10.9,,-24.3,,-60.8,0.0616,31.5,-32.2
Cl.Clc1ccc2c(cnn2N=C2NCCN2)c1,-0.2,-1.4,-2.8,28.6,20.6,149,-1.1,,12.8,,0.6,0.114,17,7.2
Cc1ccc2cn(N=C3NCCN3)nc2c1,,,,,42.9,0.39,,,,,,50.7,19.7,
Cc1ccc2c(cnn2N=C2NCCN2)c1.Cl,-4.1,-3.6,-4.6,-3,7.16,460,-4.9,,-1,,-104.2,0.0442,20.3,-3.2
Clc1cccc2nn(N=C3NCCN3)cc12,,,,,13.1,15.3,,,,,,3.14,47.8,
c1ccc2c(c1)nnn2N=C1NCCN1,,,,,> 10,< 8.46,,,,,,> 10,84.6,
Cc1nn(N=C2NCCN2)c2ccccc12,,,,,,,,,,,,71.1,,
Clc1ccc2nn(N=C3NCCN3)cc2c1,,,,,33.2,0.33,,,,,,74.1,24.7,
c1ccc2c(c1)ncn2N=C1NCCN1,,,,,> 10,> 16.6,,,,,,6.02,> 100,
COc1cccc2c1cnn2N=C1NCCN1.Cl,-3.7,-7.6,-11,-11.6,5.98,0.19,-12.9,,-12.5,,-18.6,69.6,13.5,-9.7
Cc1cccc2c1cnn2N=C1NCCN1.Cl,-17.7,-29,-14.1,-2.1,10.4,1040,-10.1,,-22.7,,-104.2,0.0371,38.5,-88.3
Cl.c1ccc(-c2nn(N=C3NCCN3)c3ccccc23)cc1,-4.1,-7.6,-10,-12.7,0.684,2.96,-11.4,,-11.1,,-17.7,25.8,76.5,-10.1
Cc1ccc2nn(N=C3NCCN3)cc2c1,,,,,11.4,0.29,,,,,,45.6,13.4,
